Holding throughout (format): functional
The test system of one assay is Klebsiella aerogenes. Kind of assay: Tested in vitro for antibacterial activity against Aerobacter aerogenes. The gist of the method:
(§1)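 MICs determined by twofold agar dilution in nutrient agar with 0.2% yeast extract. Organisms were inoculated onto the plates with a Steers multiple inoculator.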

A further assay relates to Staphylococcus aureus. Kind of assay: Tested in vitro for antibacterial activity against Staphylococcus aureus. In a few lines:
as §1

Another assay deals with Proteus vulgaris. Kind of assay: Tested in vitro for antibacterial activity against Proteus volgaris. The gist of the method:
as §1

For a further assay, the system named is Klebsiella pneumoniae. The experiment in a line: Tested in vitro for antibacterial activity against Klebsiella pneumoniae. The gist of the method:
as §1

The next assay concerns Escherichia coli. Kind of assay: Tested in vitro for antibacterial activity against Escherichia coli. The gist of the method: as §1
The test system of assay [1] is Bordetella bronchiseptica. The experiment in a line: Tested in vitro for antibacterial activity against Bordetella bronchiseptica. In a few lines: as §1
The subject of a further assay is Pseudomonas aeruginosa. Kind of assay: Tested in vitro for antibacterial activity against Pseudomonas aeruginosa. The gist of the method: as §1
The test system of the next assay is Alternaria solani. The experiment in a line: Tested for antifungal activity against Alternaria solani.
The next assay relates to Aspergillus niger. Kind of assay: Tested for antifungal activity against Aspergillus niger.
Another assay concerns Aureobasidium pullulans. The experiment in a line: Tested for antifungal activity against Pullaria pullulans.

SMILES strings stand for the structures. Converted amounts (≈) assume the structure as drawn. Where only a bound is given, the exact number is not on record here.

In the case of `CC1=CC(=O)[C@@]2(O[C@@H]2C(=O)CC(C)C)C(=O)N1C`, the MIC against Klebsiella aerogenes was over 100 µg/mL; against Staphylococcus aureus, 12.5 µg/mL (≈ 49.7 µM); with Proteus vulgaris, 6.3 µg/mL (≈ 25.1 µM); against Klebsiella pneumoniae it was 50 µg/mL (≈ 199 µM); in the assay with Escherichia coli, 100 µg/mL (≈ 398 µM); in assay [1] it was 100 µg/mL (≈ 398 µM). The MIC was over 100 µg/mL in the assay with Pseudomonas aeruginosa, 6.3 µg/mL (≈ 25.1 µM) against Alternaria solani and 50 µg/mL (≈ 199 µM) against Aspergillus niger.

Take `CC(=O)[C@H]1O[C@@]12C(=O)C=C(C)NC2=O`: the MIC against Klebsiella aerogenes was over 100 µg/mL; against Staphylococcus aureus, 100 µg/mL (≈ 512 µM); in the assay with Proteus vulgaris, over 100 µg/mL; in the assay with Klebsiella pneumoniae it was over 100 µg/mL; with Escherichia coli, 50 µg/mL (≈ 256 µM); in assay [1], over 100 µg/mL. In addition, the minimum inhibitory concentration (MIC) in the assay with Pseudomonas aeruginosa is 50 µg/mL (≈ 256 µM); in the assay on Alternaria solani, over 100 µg/mL; against Aspergillus niger, over 100 µg/mL; in the assay on Aureobasidium pullulans, over 100 µg/mL.

As for `CC1=CC(=O)[C@@]2(O[C@H]2C(=O)CC(C)C)C(=O)N1`, the minimum inhibitory concentration (MIC) is 100 µg/mL (≈ 421 µM) against Klebsiella aerogenes; 6.3 µg/mL (≈ 26.6 µM) against Staphylococcus aureus; 6.3 µg/mL (≈ 26.6 µM) against Proteus vulgaris; 6.3 µg/mL (≈ 26.6 µM) in the assay on Klebsiella pneumoniae; 50 µg/mL (≈ 211 µM) in the assay on Escherichia coli; 50 µg/mL (≈ 211 µM) in assay [1]. Besides, the MIC in the assay with Pseudomonas aeruginosa was over 100 µg/mL; with Alternaria solani it was 50 µg/mL (≈ 211 µM); against Aspergillus niger it was over 100 µg/mL.

Turning to `CC(C)CC(=O)C1OC12C(=O)CC(C)(C)CC2=O` (stereo unspecified), the MIC is 25 µg/mL (≈ 99.1 µM) against Klebsiella aerogenes; 25 µg/mL (≈ 99.1 µM) against Staphylococcus aureus; 50 µg/mL (≈ 198 µM) in the assay with Proteus vulgaris; 50 µg/mL (≈ 198 µM) with Klebsiella pneumoniae; over 100 µg/mL against Escherichia coli; 50 µg/mL (≈ 198 µM) in [1]. For the same compound, the minimal inhibitory concentration (MIC) in the assay with Pseudomonas aeruginosa came to 50 µg/mL (≈ 198 µM); against Alternaria solani, 3.1 µg/mL (≈ 12.3 µM); with Aspergillus niger, 25 µg/mL (≈ 99.1 µM); against Aureobasidium pullulans it was 6.3 µg/mL (≈ 25 µM).

As for `CC1=CC(=O)[C@@]2(O[C@H]2C(=O)CC(C)C)C(=O)N1C`, the minimal inhibitory concentration (MIC) against Klebsiella aerogenes was over 100 µg/mL; against Staphylococcus aureus, 25 µg/mL (≈ 99.5 µM); against Proteus vulgaris, 12.5 µg/mL (≈ 49.7 µM); against Klebsiella pneumoniae, 100 µg/mL (≈ 398 µM); with Escherichia coli it was over 100 µg/mL; in assay [1], 100 µg/mL (≈ 398 µM). Also, the minimal inhibitory concentration (MIC) with Pseudomonas aeruginosa was over 100 µg/mL; against Alternaria solani, 12.5 µg/mL (≈ 49.7 µM); in the assay with Aspergillus niger, over 100 µg/mL.

For the compound `CC1=CC(=O)C2(OC2C(=O)CC(C)C)C(=O)N1` (stereo unspecified), the MIC against Klebsiella aerogenes was 100 µg/mL (≈ 421 µM); in the assay on Staphylococcus aureus it was 4.7 µg/mL (≈ 19.8 µM); with Proteus vulgaris, 4.7 µg/mL (≈ 19.8 µM); in the assay on Klebsiella pneumoniae, 4.7 µg/mL (≈ 19.8 µM); against Escherichia coli, 50 µg/mL (≈ 211 µM); in [1], 33.9 µg/mL (≈ 143 µM). Further, the minimum inhibitory concentration (MIC) was over 100 µg/mL against Pseudomonas aeruginosa, 100 µg/mL (≈ 421 µM) in the assay with Alternaria solani, over 100 µg/mL with Aspergillus niger and over 100 µg/mL with Aureobasidium pullulans.

For the compound `CCCCCCCCCC(=O)[C@@H]1O[C@@]12C(=O)C=C(C)NC2=O`, the MIC in the assay with Staphylococcus aureus is 0.8 µg/mL (≈ 2.6 µM); against Klebsiella pneumoniae, over 100 µg/mL; in the assay with Escherichia coli, over 100 µg/mL; in assay [1], 0.8 µg/mL (≈ 2.6 µM); against Alternaria solani, 0.2 µg/mL (≈ 0.651 µM); against Aspergillus niger it was 1.6 µg/mL (≈ 5.21 µM). Further, the MIC in the assay with Aureobasidium pullulans was 0.2 µg/mL (≈ 0.651 µM).

For `CCCCCCCCCC(=O)[C@H]1O[C@@]12C(=O)C=C(C)NC2=O`, the minimum inhibitory concentration (MIC) in the assay with Staphylococcus aureus was 0.4 µg/mL (≈ 1.3 µM); against Proteus vulgaris, 12.5 µg/mL (≈ 40.7 µM); against Klebsiella pneumoniae, over 100 µg/mL; in the assay on Escherichia coli it was over 100 µg/mL; in assay [1] it was 3.1 µg/mL (≈ 10.1 µM); against Alternaria solani it was 0.2 µg/mL (≈ 0.651 µM). In addition, the minimal inhibitory concentration (MIC) with Aspergillus niger and against Aureobasidium pullulans was 0.2 µg/mL (≈ 0.651 µM) throughout.

As to `CC(=O)[C@@H]1O[C@@]12C(=O)C=C(C)NC2=O`, the MIC (in the assay with Klebsiella aerogenes; against Staphylococcus aureus; in the assay with Proteus vulgaris; in the assay on Klebsiella pneumoniae; against Escherichia coli; in assay [1]) was over 100 µg/mL in each case. Also, the minimum inhibitory concentration (MIC) with Pseudomonas aeruginosa, in the assay on Alternaria solani, with Aspergillus niger and with Aureobasidium pullulans was over 100 µg/mL throughout.

Take `CC1=CC(=O)[C@@]2(O[C@@H]2C(=O)CC(C)C)C(=O)N1`: the minimum inhibitory concentration (MIC) in the assay on Klebsiella aerogenes was over 100 µg/mL; in the assay with Staphylococcus aureus, 6.3 µg/mL (≈ 26.6 µM); with Proteus vulgaris it was 3.1 µg/mL (≈ 13.1 µM); against Klebsiella pneumoniae, 6.3 µg/mL (≈ 26.6 µM); against Escherichia coli it was 50 µg/mL (≈ 211 µM); in [1] it was 50 µg/mL (≈ 211 µM). Also, the MIC is over 100 µg/mL against Pseudomonas aeruginosa, 25 µg/mL (≈ 105 µM) with Alternaria solani and over 100 µg/mL with Aspergillus niger.

Usually MIC stands for the lowest concentration found to suppress growth. Low values mean greater potency, high ones weaker potency.
